Laboratory results as given in ChEMBL document CHEMBL2034819, “β-Lapachone analogs with enhanced antiproliferative activity” (Eur J Med Chem, 2012).
Active and inactive are the calls of the source. The rule behind the calls is not given here.

Columns and labels:
[1] = test system: HeLa; test: Growth inhibition of human HeLa cells by SRB assay; type: functional
In short: (§1)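 Cells kept in RPMI 1640 with 5% heat-inactivated FCS and 2 mM L-glutamine. Plated at 10 000 (HBL-100, SW1573), 15 000 (HeLa) or 20 000 (WiDr) cells/well. Drug added on day 1, in triplicate, over 1–100 µM with 0.25% DMSO final. Exposure 48 h. Cells TCA-fixed 60 min at 4 °C, then SRB-stained, OD 492 nm, background-corrected. GI50 reported.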

[2] = test system: WiDr; test: Cell cycle arrest in human WiDr cells assessed as accumulation at G2/M phase after 24 hrs by flow cytometric analysis; type: functional, cell-based
In short: (§2)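 Cells seeded at 2.5–5 × 10^5 per well and treated after 24 h at two concentrations per agent for a further 24 h. Harvested, then fixed in ice-cold 70% EtOH overnight. Treated with DNase-free RNase at 37 °C for 30 min and stained with PI. DNA content read by flow cytometry on 20 000 cells/sample. G0/G1, S and G2/M fractions gated.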

[3] = test system: WiDr; test: Cell cycle arrest in human WiDr cells assessed as accumulation at S phase after 24 hrs by flow cytometric analysis; type: functional, cell-based; in short: as §2
[4] = test system: SW1573; test: Growth inhibition of human SW1573 cells by SRB assay; type: functional; in short: as §1
[5] = test system: HeLa; test: Cell cycle arrest in human HeLa cells assessed as accumulation at G2/M phase after 24 hrs by flow cytometric analysis; type: functional, cell-based; in short: as §2
[6] = test system: HBL-100; test: Growth inhibition of human HBL100 cells by SRB assay; type: functional; in short: as §1
[7] = test system: WiDr; test: Growth inhibition of human WiDr cells by SRB assay; type: functional; in short: as §1
[8] = biological target: DNA topoisomerase 2-alpha (Homo sapiens) (UniProt P11388); test: Inhibition of human topoisomerase 2alpha-mediated kDNA decatenation
[9] = test system: HBL-100; test: Cell cycle arrest in human HBL100 cells assessed as accumulation at S phase after 24 hrs by flow cytometric analysis; type: functional, cell-based; in short: as §2
[10] = test system: SW1573; test: Cell cycle arrest in human SW1573 cells assessed as accumulation at G2/M phase after 24 hrs by flow cytometric analysis; type: functional, cell-based; in short: as §2
[11] = test system: SW1573; test: Cell cycle arrest in human SW1573 cells assessed as accumulation at S phase after 24 hrs by flow cytometric analysis; type: functional, cell-based; in short: as §2
[12] = test system: HBL-100; test: Cell cycle arrest in human HBL100 cells assessed as accumulation at G2/M phase after 24 hrs by flow cytometric analysis; type: functional, cell-based; in short: as §2
[13] = test system: HeLa; test: Cell cycle arrest in human HeLa cells assessed as accumulation at S phase after 24 hrs by flow cytometric analysis; type: functional, cell-based; in short: as §2
[14] = test system: HeLa; test: Induction of apoptosis in human HeLa cells assessed as caspase 3 cleavage at 3 uM after 24 hrs by immunoblot analysis; type: functional, cell-based
In short: (§3)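 HeLa cells exposed to 3 µM for several time intervals. Lysed in Tris pH 8.0/NP-40 buffer with protease and phosphatase inhibitors, and debris pelleted. Proteins resolved by SDS-PAGE and blotted to PVDF. Probed for PARP-1, procaspase 3, cyclin A, cyclin E, MRE11, p-Chk2 and γ-H2AX, with α-tubulin as loading control. HRP secondaries with luminol/p-iodophenol detection.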

[15] = test system: HeLa; test: Increase in MRE11A expression in human HeLa cells at 3 uM after 24 hrs by immunoblot analysis; type: functional, cell-based; in short: as §3
[16] = test system: HeLa; test: Induction of DNA damage in human HeLa cells assessed as increase in chk2 phosphorylation at 3 uM after 24 hrs by immunoblot analysis; type: functional, cell-based; in short: as §3
[17] = test system: HeLa; test: Induction of apoptosis in human HeLa cells assessed as PARP cleavage at 3 uM after 24 hrs by immunoblot analysis; type: functional, cell-based; in short: as §3
[18] = Cytotoxicity against mouse erythrocytes assessed as lytic effect; type: cell-based; conditions: erythrocyte
[19] = test system: HeLa; test: Induction of intracellular reactive oxygen species production in human HeLa cells at 3 uM after 3 hrs DCFH-DA staining-based flow cytometric analysis relative to control; type: functional
In short: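 HeLa cells seeded at 3 × 10^5 per well and treated 24 h later at 3 µM for 3 h. Co-incubated with 5 µM DCFH-DA for 1 h at 37 °C. DCF fluorescence read by flow cytometry on 10 000 cells/sample and compared with untreated cells. H2O2 (500 µM) served as positive control.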

[20] = test system: HeLa; test: Increase in cyclin A expression in human HeLa cells at 3 uM after 24 hrs by immunoblot analysis; type: functional, cell-based; in short: as §3
[21] = test system: HeLa; test: Decrease in cyclin E expression in human HeLa cells at 3 uM after 24 hrs by immunoblot analysis; type: functional, cell-based; in short: as §3
[22] = test system: HeLa; test: Induction of DNA damage in human HeLa cells assessed as increase in gamma-H2AX phosphorylation at 3 uM after 24 hrs by immunoblot analysis; type: functional, cell-based; in short: as §3

Sequence of DNA topoisomerase 2-alpha (Homo sapiens) (P11388 whole entry): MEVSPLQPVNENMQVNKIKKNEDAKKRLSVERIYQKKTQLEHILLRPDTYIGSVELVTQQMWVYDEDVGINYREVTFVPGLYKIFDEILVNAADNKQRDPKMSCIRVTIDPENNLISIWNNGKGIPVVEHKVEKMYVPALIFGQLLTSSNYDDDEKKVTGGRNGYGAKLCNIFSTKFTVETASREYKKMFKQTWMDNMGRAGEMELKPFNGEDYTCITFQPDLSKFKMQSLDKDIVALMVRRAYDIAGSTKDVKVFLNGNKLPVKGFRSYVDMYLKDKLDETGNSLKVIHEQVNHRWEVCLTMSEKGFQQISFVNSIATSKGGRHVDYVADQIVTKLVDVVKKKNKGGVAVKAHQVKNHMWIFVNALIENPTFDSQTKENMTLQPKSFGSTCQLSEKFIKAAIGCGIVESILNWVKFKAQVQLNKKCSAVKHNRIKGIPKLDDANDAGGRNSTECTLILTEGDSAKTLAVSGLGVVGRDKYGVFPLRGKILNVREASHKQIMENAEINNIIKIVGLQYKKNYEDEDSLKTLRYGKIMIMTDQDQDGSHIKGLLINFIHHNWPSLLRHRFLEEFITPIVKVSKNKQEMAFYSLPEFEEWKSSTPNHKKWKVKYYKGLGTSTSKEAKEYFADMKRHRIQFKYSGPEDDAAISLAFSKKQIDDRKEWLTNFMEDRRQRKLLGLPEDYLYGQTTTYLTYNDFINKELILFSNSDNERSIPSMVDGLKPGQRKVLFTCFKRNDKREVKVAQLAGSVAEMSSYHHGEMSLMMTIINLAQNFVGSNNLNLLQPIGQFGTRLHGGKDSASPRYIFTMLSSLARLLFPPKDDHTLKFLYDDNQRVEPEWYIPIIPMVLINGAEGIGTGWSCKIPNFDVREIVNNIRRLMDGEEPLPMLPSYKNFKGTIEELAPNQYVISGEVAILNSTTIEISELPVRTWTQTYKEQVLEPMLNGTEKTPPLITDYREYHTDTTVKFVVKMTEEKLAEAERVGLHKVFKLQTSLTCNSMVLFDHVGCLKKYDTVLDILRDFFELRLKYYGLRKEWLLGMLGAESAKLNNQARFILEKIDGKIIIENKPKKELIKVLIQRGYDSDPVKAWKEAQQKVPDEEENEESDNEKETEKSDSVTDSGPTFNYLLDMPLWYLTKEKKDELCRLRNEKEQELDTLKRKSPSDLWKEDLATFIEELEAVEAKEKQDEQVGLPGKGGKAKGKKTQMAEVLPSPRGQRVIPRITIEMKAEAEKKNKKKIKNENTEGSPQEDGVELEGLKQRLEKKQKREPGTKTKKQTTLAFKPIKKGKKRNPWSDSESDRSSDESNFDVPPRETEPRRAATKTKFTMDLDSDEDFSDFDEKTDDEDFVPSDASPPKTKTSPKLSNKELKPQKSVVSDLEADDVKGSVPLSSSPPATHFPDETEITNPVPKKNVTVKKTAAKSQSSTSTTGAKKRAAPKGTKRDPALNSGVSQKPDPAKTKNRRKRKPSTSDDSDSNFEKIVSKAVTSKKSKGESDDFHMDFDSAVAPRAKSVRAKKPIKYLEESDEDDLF

Row | GI50 [1] [nM] | GI50 [4] [nM] | Structure (SMILES) | GI50 [6] [nM] | GI50 [7] [nM] | further results
1 | 1100 | 360 | CC1(C)CCC2=C(O1)c1c(O)cccc1C(=O)C2=O | 620 | 1900 | Activity [2]: Dose-dependent effect; Activity [3]: Dose-dependent effect; Activity [5]: Dose-dependent effect; inhibition [8]: inactive; Activity [9]: Dose-dependent effect; Activity [10]: Dose-dependent effect; Activity [11]: Dose-dependent effect; Activity [12]: Dose-dependent effect; Activity [13]: Dose-dependent effect
2 | 1800 | 19000 | CC1(C)CCC2=C(O1)C(=O)c1c(O)cccc1C2=O | 3400 | 14000 | 
3 | 1600 | 230 | CC1(C)CCC2=C(O1)c1cccc(OC(=O)C(C)(C)C)c1C(=O)C2=O | 180 | 2100 | 
4 | 1700 | 450 | COc1ccc2c(c1)C(=O)C(=O)C1=C2OC(C)(C)CC1 | 410 | 27000 | 
5 | 210 | 29 | CC1(C)CCC2=C(O1)c1cccc(O)c1C(=O)C2=O | 36 | 2000 | Activity [14]: inactive; Activity [15]: Active; Activity [16]: Active; Activity [2]: Dose-dependent effect; Activity [3]: Dose-dependent effect; Activity [17]: inactive; Activity [18]: Non-toxic; fold change (FC) [19]: 6; Activity [20]: Active; Activity [21]: Active; Activity [5]: Dose-dependent effect; Activity [22]: Active; inhibition [8]: inactive; Activity [9]: Dose-dependent effect; Activity [10]: Dose-dependent effect; Activity [11]: Dose-dependent effect; Activity [12]: Dose-dependent effect; Activity [13]: Dose-dependent effect
6 | 18000 | 17000 | COc1ccc2c(c1)C(=O)C(O)=C(CC=C(C)C)C2=O | 19000 | 68000 | 
7 | 5100 | 1400 | COc1cccc2c1C(=O)C(=O)C1=C2OC(C)(C)CC1 | 2700 | 86000 | 
8 | > 100000 | > 100000 | COc1cccc2c1C(=O)C1=C(OC(C)(C)CC1)C2=O | 28000 | > 100000 | 
9 | 1800 | 460 | COc1cccc2c1C1=C(CCC(C)(C)O1)C(=O)C2=O | 690 | 2100 | 
10 | 30000 | 26000 | COc1cccc2c1C(=O)C(CC=C(C)C)=C(O)C2=O | 22000 | > 100000 | 
11 | 2500 | 2300 | CC1(C)CCC2=C(O1)c1ccc(O)cc1C(=O)C2=O | 2300 | 21000 | 
12 | 40000 | 27000 | COc1ccc2c(c1)C(=O)C1=C(CCC(C)(C)O1)C2=O | 28000 | 82000 | 
13 | 1000 | 840 | CC1(C)CCC2=C(O1)c1ccccc1C(=O)C2=O [LAPACHONE] | 380 |  | Activity [2]: Dose-dependent effect; Activity [3]: Dose-dependent effect; Activity [5]: Dose-dependent effect; inhibition [8]: inactive; Activity [9]: Dose-dependent effect; Activity [10]: Dose-dependent effect; Activity [11]: Dose-dependent effect; Activity [12]: Dose-dependent effect; Activity [13]: Dose-dependent effect
